# Assay results as given in ChEMBL document CHEMBL4834426, “Antimalarial Benzimidazole Derivatives Incorporating Phenolic Mannich Base Side Chains Inhibit Microtubule and Hemozoin Formation: Structure-Activity Relationship and In Vivo Oral Efficacy Studies” (J Med Chem, 2021).
# The source made the active and inactive calls. No cut-off for these calls is given here.
# Columns and labels:
# [1] = Tmax in Balb/c mouse at 10 mg/kg, po measured up to 24 hrs by LC-MS/MS analysis; type: ADME, organism-based; details: in vivo
# Procedure, shortened: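 Male Balb/c mice, not fasted, food and water ad libitum; single oral dose. Tail-vein blood into heparinized tubes at 0.5, 1, 3, 5, 7, 9 and 24 h, stored at −80 °C. Whole blood protein-precipitated with acetonitrile containing internal standard, analyzed by LC−MS/MS (LOQ 2 ng/mL). Parameters by noncompartmental analysis with curve stripping. Mean of three mice per point.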
# Plasmodium falciparum [2] = experiment: Antimalarial activity against asexual blood stage drug-sensitive Plasmodium falciparum NF54 infected in erythrocytes assessed as reduction in parasitemia incubated up to 72 hrs by [3H]hypoxanthine incorporation assay; type: functional, organism-based
# Procedure, shortened: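 [³H]-Hypoxanthine incorporation assay (modified) on asexual blood-stage P. falciparum in vitro. IC₅₀ values are means of ≥2 independent experiments.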
# [3] = Resistance index, ratio of IC50 for antimalarial activity against asexual blood stage multi drug-resistant Plasmodium falciparum K1 to IC50 for antimalarial activity against asexual blood stage drug-sensitive Plasmodium falciparum NF54; type: functional
# Procedure, shortened: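 Resistance index is IC₅₀(K1)/IC₅₀(NF54). Both IC₅₀s came from the [³H]-hypoxanthine incorporation assay, as means of ≥2 independent experiments.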
# Plasmodium falciparum [4] = experiment: Antiplasmodial activity against […] Plasmodium falciparum NF54 early gametocytes transfected with GFP-Luc […] at 1 uM incubated for 48 hrs by microscopy based luciferase reporter gene assay relative to control; type: functional
# Procedure, shortened: (§1)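 NF54-Pfs16-GFP-Luc gametocytes, assays set up day 5 (early, stage II/III) or day 10 (late, stage IV/V). Culture at 2−3% gametocytemia, 1.5% hematocrit, 48 h drug exposure at 37 °C under 90% N₂/5% O₂/5% CO₂. Lysates mixed with luciferin; bioluminescence read with 10 s integration. Dual-point: one biological repeat in technical triplicate. Methylene blue (5 μM) reference.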
# Plasmodium falciparum [5] = experiment: Antiplasmodial activity against […] Plasmodium falciparum NF54 early gametocytes transfected with GFP-Luc […] incubated for 48 hrs by microscopy based luciferase reporter gene assay relative to control; type: functional, organism-based; details: NF54, 48 h
# Procedure, shortened: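 Transgenic NF54-Pfs16-GFP-Luc gametocytes, read by luciferase reporter. Early assays were set up on day 5 (50% stage II/50% stage III) and late assays on day 10 (40% stage IV/60% stage V). Luciferin was added to lysates at room temperature and bioluminescence read. Methylene blue (5 μM) was the reference. Single-point screens at 1 and 5 μM used n=1 in technical triplicate. IC₅₀ came from a normalized nonlinear fit, n≥3 in triplicate.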
# Plasmodium falciparum [6] = experiment: Antiplasmodial activity against […] Plasmodium falciparum NF54 late gametocytes transfected with GFP-Luc […] at 5 uM incubated for 48 hrs by microscopy based luciferase reporter gene assay relative to control; type: functional; procedure, shortened: as §1
# Plasmodium falciparum [7] = experiment: Antiplasmodial activity against […] Plasmodium falciparum NF54 late gametocytes transfected with GFP-Luc […] at 1 uM incubated for 48 hrs by microscopy based luciferase reporter gene assay relative to control; type: functional; procedure, shortened: as §1
# CHO = experiment: Cytotoxicity against CHO cells assessed as inhibition of cell viability by MTT assay; type: cell-based; details: Cricetulus griseus
# [8] = Selectivity index, ratio of IC50 for Cytotoxicity against CHO cells assessed as inhibition of cell viability by MTT assay to IC50 for antimalarial activity against asexual blood stage Plasmodium falciparum NF54 assessed as reduction in parasitemia incubated up to 72 hrs by [3H]hypoxanthine incorporation assay; type: toxicity, cell-based; details: hamster, read-out: Selectivity Index
# Procedure, shortened: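 Selectivity index is IC₅₀(CHO)/IC₅₀(NF54). […] IC₅₀ came from nonlinear dose-response fitting. Parasite IC₅₀ came from the [³H]-hypoxanthine assay.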
# [9] = Metabolic stability in rat liver microsomes assessed as compound remaining at 1 uM incubated for 30 mins by LC-MS/MS analysis; type: ADME, Microsome; details: read-out: Stabilty
# Procedure, shortened: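 Single-point design: 1 μM compound with 0.4 mg/mL liver microsomes in 0.1 M phosphate buffer pH 7.4 for 30 min. Quenched with ice-cold acetonitrile containing carbamazepine internal standard, centrifuged, analyzed by LC−MS/MS. Percent remaining from internal-standard-corrected peak areas at 30 min versus 0 min. Propranolol, midazolam and MMV390048 as controls.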
# [10] = Kinetic solubility of the compound in pH 6.5 incubated for 24 hrs by HPLC-DAD analysis; type: physicochemical; details: buffer, read-out: Kinetic_solubility
# Procedure, shortened: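 Miniaturized shake-flask method. 10 mM DMSO stock dried down, phosphate buffer pH 6.5 added, shaken 24 h at 25 °C. Centrifuged 3500g for 15 min; supernatant analyzed by HPLC-DAD against 10−220 μM DMSO calibration curve. Reserpine, hydrocortisone and MMV390048 as controls.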
# Plasmodium berghei = experiment: Antimalarial activity against GFP-transfected Plasmodium berghei ANKA infected in NMRI mouse model assessed as reduction in parasitemia at 50 mg/kg, po dosed 4 times relative to control; type: functional; set-up: scale not given: the % may be the effect or the level left
# Procedure, shortened: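 Mice (n = 3) infected with GFP-transfected P. berghei ANKA. Compound in 70% Tween-80/30% ethanol, diluted 10-fold in water, given orally at 4, 24, 48 and 72 h post-infection. Blood taken day 4 (96 h); parasitemia by flow cytometry, detection limit 0.1%. Activity = difference in mean % parasitemia between control and treated, as % of control.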
# [11] = Volume of distribution in Balb/c mouse at 3 mg/kg, iv measured up to 24 hrs by LC-MS/MS analysis; type: ADME, organism-based; details: in vivo
# Procedure, shortened: (§2)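 Intravenous dosing in male Balb/c mice, fed ad libitum. Tail-vein blood sampled into heparinized tubes at 0.17, 0.5, 1, 3, 5, 7, 9 and 24 h, frozen at −80 °C. Blood extracted by acetonitrile protein precipitation with internal standard; LC−MS/MS quantitation, LOQ 2 ng/mL. Noncompartmental analysis based on curve stripping.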
# [12] = AUC (0 to t) in Balb/c mouse at 3 mg/kg, iv measured up to 24 hrs by LC-MS/MS analysis; type: ADME, organism-based; set-up: dose 3 mg/kg, time <=24; details: in vivo; procedure, shortened: as §2
# Hemozoin = experiment: Inhibition of beta-hematin formation […] incubated for 5 hrs by NP40 detergent-mediated assay
# Procedure, shortened: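 Cell-free β-hematin formation assay in NP-40 (305.5 μM) lipid-mimic medium. Compounds from 20 mM stock serially diluted across wells, in duplicate. Hematin suspended in 1 M acetate buffer pH 4.8; plates incubated ~5 h at 37 °C. Then pyridine solution (with HEPES pH 7.4) and acetone added; absorbance at 405 nm. IC₅₀ by curve fit.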
# [13] = tested on: Plasmodium falciparum NF54; experiment: Inhibition of tubulin polymerization in asexual blood stage Plasmodium falciparum NF54 at 600 nM incubated for 24 hrs by tubulin tracker Oregon Green staining method
# Procedure, shortened: (§3)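 Treatment at 600 nM for asexual parasites (~1% parasitemia, 5% hematocrit, sorbitol-synchronized rings) or 2400 nM for early gametocytes (~2% gametocytemia, 2% hematocrit, 20% I/60% II/20% III). 24 h at 37 °C, 90% N₂/5% CO₂/5% O₂, DMSO <0.1%. Stained with 250 nM Tubulin Tracker Oregon Green 488 for 30 min and Hoechst (100 nM) for 10 min. PBS-washed, imaged live by confocal microscopy. Colchicine (20 μM) positive control.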
# [14] = tested on: Plasmodium falciparum NF54; experiment: Inhibition of tubulin polymerization in asexual stage (I) Plasmodium falciparum NF54 early gametocytes at 2400 nM incubated for 24 hrs by tubulin tracker Oregon Green staining method; procedure, shortened: as §3
smiles,measurement,setting,value
CCNCc1cc(Cl)cc(Nc2nc3cc(F)c(F)cc3n2Cc2ccc(C(F)(F)F)cc2)c1O,Tmax,[1],2.8 h
same,IC50,Plasmodium falciparum [2],190 nM
same,Ratio IC50,[3],0.42
same,inhibition at 1 µM,Plasmodium falciparum [4],62%
same,IC50,Plasmodium falciparum [5],460 nM
same,inhibition at 5 µM,Plasmodium falciparum [6],0%
same,inhibition at 1 µM,Plasmodium falciparum [7],0%
same,IC50,CHO,> 50000 nM
same,selectivity ratio at 72 h,[8],> 263
same,"remaining at 0.5 h, 1 µM",[9],98%
same,solubility kinetic at 24 h,[10],< 5 µM
same,Activity,Plasmodium berghei,98%
same,Vd,[11],6.9 L/kg
same,AUCt,[12],443 µmol·min/L
same,IC50,Hemozoin,18100 nM
same,inhibition,[13],Active
same,inhibition,[14],inactive
